MBD2 inh – blocks human MBD2 binding to methylated DNA; inhibition, % at 4.4 µM; actives 0.31% (n = 370,000); TR-FRET, MBD2 binding to methylated oligonucleotide; in the data active = inhibition above about 13%
Target sequence (Q9UBB5 whole entry, looked up): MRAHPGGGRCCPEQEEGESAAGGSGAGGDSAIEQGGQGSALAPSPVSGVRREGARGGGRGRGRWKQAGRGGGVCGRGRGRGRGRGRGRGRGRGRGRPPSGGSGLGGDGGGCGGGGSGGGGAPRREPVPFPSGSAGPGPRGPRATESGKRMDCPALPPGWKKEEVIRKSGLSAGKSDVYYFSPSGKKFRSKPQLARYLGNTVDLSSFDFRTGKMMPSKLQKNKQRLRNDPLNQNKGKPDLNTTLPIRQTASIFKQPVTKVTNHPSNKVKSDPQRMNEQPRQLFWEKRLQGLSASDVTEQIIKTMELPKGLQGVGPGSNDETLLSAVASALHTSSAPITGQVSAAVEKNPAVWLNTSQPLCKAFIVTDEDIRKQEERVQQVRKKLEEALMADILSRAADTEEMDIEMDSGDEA
LEDGF integ inh – blocks HIV-1 LEDGF/p75-dependent DNA integration; inhibition, % at 3.7 µM; actives 0.64% (n = 370,000); TR-FRET IN-LEDGF/p75 DNA integration, Eu/Cy5;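 active = inhibition above the screen-wide mean plus 3 SD, cut at about 13% in these data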;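 also: signal is the Cy5 over europium emission ratio at 671 and 618 nm; 0% = plate median of compound wells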
PRMT1 inh – blocks human protein arginine methyltransferase 1; AID 652257; Q99873; actives 1.3% (n = 370,000); inhibition, % at 2.79 µM; recombinant PRMT1, activity-based probe fluorescence polarization;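 active = inhibition above about 21% made by adding two undisclosed values, limit read from the data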
TDP2 inh – blocks human TDP2 phosphodiesterase activity. inhibition, % at 12.8 µM. actives 0.34% (n = 370,000). O95551. recombinant TDP2, T5PNP hydrolysis, p-nitrophenol absorbance 415 nm;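 active = inhibition above the mean of all tested compounds plus 3 SD, set per campaign, cut at about 25% in these data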;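 also: 0% = DMSO with enzyme and 100% = buffer with substrate but no TDP2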
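Material: recombinant human TDP2; quantity: TDP2 enzyme at 120 nM final; medium: Tris-HCl pH 7.5 with MgCl2; compound: single concentration, 12.8 µM nominal, with 1% DMSO; incubation: 2 h enzyme incubation at 37 °C; signal: epi absorbance; measure: percent inhibition; benchmarks: high control without enzyme, low control DMSO plus TDP2; repeats: singlicate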
SIAE primary – inhibitors of human sialic acid acetylesterase SIAE; actives 0.69% (n = 370,000); AID 1053197; Q9HAT2; inhibition, % at 9.66 µM; SIAE FP-Rh probe binding, fluorescence polarization;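 active = inhibition above a cutoff: mean of compounds within the control limits plus 3 SD of those, cut at about 17% in these data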;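 also: 0% = plate median of compound wells and 100% = probe without SIAE protein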
UHRF1 binding – UHRF1 methyl-DNA binding inhibition | Q96T88 | UHRF1 binding to methylated oligo, TR-FRET | inhibition, % at 4.4 µM | actives 0.75% (n = 370,000); in the data active = inhibition above about 21%;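 also: UHRF1 SRA domain binding a hemimethylated CpG hairpin DNA probe; 0% = median of test compound wells and 100% = reference inhibitor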
TDP2 confirm – human TDP2 inhibition, confirmation. recombinant human TDP2, absorbance read-out. AID 743263. actives 22% (n = 1,100). inhibition, % at 12.8 µM. shares compounds with TDP2 inh; in the data active = inhibition above about 25%;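 also: 0% = vehicle with enzyme and 100% = no enzyme buffer only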
IN multimer up – HIV-1 integrase multimerization activation, counter-screen; actives 17% (n = 2,000); TR-FRET HIV-1 integrase multimerization, biochemical; activation, % at 7.7 µM; shares compounds with LEDGF integ inh; AID 1053131; in the data active = activation above about 8.9%
TRFRET interf – optically interferes with TR-FRET readout in LEDGF counter-screen; shares compounds with LEDGF integ inh; TR-FRET optical interference counterscreen, HIV-1 IN multimerization; inhibition, % at 7.7 µM; 2,000 tested, under 10 active; AID 1053135;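 active = inhibition above the mean over all tested compounds plus 3 SD, which no compound reached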;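 also: 0% = integrase with antibodies and DMSO and 100% = antibodies without integrase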
IN-LEDGF confirm – LEDGF/p75-dependent HIV-1 integration inhibition, confirmation; shares compounds with LEDGF integ inh; TR-FRET LEDGF/p75-dependent HIV-1 integration, biochemical; inhibition, % at 3.7 µM; actives 36% (n = 2,000); in the data active = inhibition above about 14%
* = called active by the depositor; nt = not tested or not shown. Sampled rows, rich in hits. Any-hit rate of the full collection: about 3.3%.

SMILES	MBD2 inh	LEDGF integ inh	PRMT1 inh	TDP2 inh	SIAE primary	UHRF1 binding	TDP2 confirm	IN multimer up	TRFRET interf	IN-LEDGF confirm
C[C@H]1[C@@H](OC(=O)NCc2ccccc2)CC[C@@]23CCCN2C(=O)CCC[C@@H]13	-1.4	3.4	-2.5	-0.5	-0.9	0.6	nt	nt	nt	nt
COc1ccc(N(C)C(=O)Nc2ccc3nsnc3c2)cc1	-2.7	55.5*	9.0	95.1*	-1.1	4.4	6.7	-2.7	9.6	5.0
CC1CCN(C(=O)C2CCCN(C(=O)c3ccc4c(c3)NC(=O)CS4)C2)CC1 (stereo not drawn)	-5.5	3.1	-4.0	3.6	-2.5	-0.2	nt	nt	nt	nt
N#CC1=C2SCN(c3ccccc3)CN2C(=O)CC1c1ccccc1Cl (stereo not drawn)	0.2	0.7	19.9	0.1	4.0	-1.7	nt	nt	nt	nt
CCOc1ccc(NC(=S)Nc2ccc3nsnc3c2)cc1	-8.9	39.7*	16.8	71.7*	3.4	9.8	74.1*	8.3	-29.6	74.3*
CN1C(C(=O)NCc2cccc(C(F)(F)F)c2)CC2Cn3c(nc4cc5ccccc5cc43)C21 (stereo not drawn)	-3.2	-1.1	0.8	-2.0	-2.6	-0.9	nt	nt	nt	nt
CCOc1ccc(S(=O)(=O)N2CCCCC2)cc1NC(=O)c1c(CC)noc1C	-3.4	-1.0	-4.5	25.1*	-8.1	-4.2	-7.9	nt	nt	nt
O=C(N/N=C/c1ccc(O)cc1O)C(=O)N/N=C/c1ccc(O)cc1O	6.2	15.3*	8.6	25.5*	4.8	-1.5	7.3	12.7*	-63.7	25.9*
O=C(N/N=C1\CCCc2ccccc21)c1ccccc1Cl	1.1	2.6	-0.9	2.5	0.7	2.9	nt	nt	nt	nt
CN1[C@H](Cc2ccccc2)COc2cc(N3CCSCC3)ccc2S1(=O)=O	-3.0	5.8	2.1	5.3	1.2	0.5	nt	nt	nt	nt
C[n+]1cccc2cccc([O-])c21	1.6	15.1*	7.1	27.4*	10.9	10.2	28.4*	8.4	-29.4	53.6*
CCOC(=O)CN1C(=O)S/C(=C\c2ccc3c(c2)OCO3)C1=O	-1.5	6.1	-1.2	-9.6	0.7	4.9	nt	nt	nt	nt
C[C@H]1[C@@H](OC(=O)NC2CCCCC2)CC[C@@]23CCCN2C(=O)CCC[C@@H]13	0.9	-2.8	3.5	-9.0	4.0	-1.6	nt	nt	nt	nt
O=c1[nH]c(Nc2ccccc2)cc2cc(Br)ccc12	1.5	35.0*	12.4	83.2*	7.2	9.6	57.8*	1.6	-5.6	57.6*
Cc1nnc(N/N=C/c2ccccc2F)n1N	-2.3	55.7*	2.6	49.9*	-2.9	7.5	8.3	0.9	-3.4	-3.9
CCOC(=O)c1c(C)[nH]c(C)c1C(=O)CSc1nc2ccccc2[nH]1	3.3	2.4	-1.4	-2.0	-2.3	-1.0	nt	nt	nt	nt
CCn1c2ccccc2c2cc(C=NNC(=O)c3ccoc3C)ccc21	-0.3	-4.7	5.3	6.1	4.8	-2.4	nt	nt	nt	nt
CC(C)N(C(=O)Nc1ccc2nsnc2c1)C(C)C	-1.4	50.7*	25.3*	87.7*	2.4	15.0	60.9*	1.9	-6.7	75.0*
O=C(c1cc(Br)cc(Br)c1)N1CCC(Oc2cccnc2)CC1	3.1	-3.8	4.5	-3.9	-2.4	3.4	nt	nt	nt	nt
C(=NN=C(NN=Cc1cccs1)NN=Cc1cccs1)c1cccs1	-4.2	34.0*	2.1	54.4*	4.5	4.8	-0.8	0.4	-1.3	-11.3
Cc1nnc(N/N=C/c2cccc(OCc3ccc(Cl)c(Cl)c3)c2)n1N	3.6	56.8*	5.6	61.5*	7.0	6.1	2.1	-0.6	1.9	-4.0
COc1ccc(NC(=S)Nc2ccc3nsnc3c2)cc1	-1.8	52.0*	5.3	75.6*	9.0	14.0	80.3*	15.9*	-56.4	73.9*
COc1ccc(OC)c(Nc2cc3ccccc3c(=O)[nH]2)c1	-5.3	17.2*	8.1	67.7*	10.4	1.0	60.7*	5.5	-19.6	64.6*
Cc1cc(/C=C2\SC(=S)NC2=O)c(C)n1C	6.4	38.3*	22.5*	25.3*	-1.9	23.2*	-4.1	13.7*	-48.8	11.6
O=C1NNC(c2ccccc2)=N/C1=C\c1ccccc1Cl	-4.7	4.6	-0.7	55.9*	-1.8	-4.4	61.7*	nt	nt	nt
SMILES	MBD2 inh	LEDGF integ inh	PRMT1 inh	TDP2 inh	SIAE primary	UHRF1 binding	TDP2 confirm	IN multimer up	TRFRET interf	IN-LEDGF confirm
O=C(O)c1cccc(NC(=O)c2ccc3c(c2)C(=O)N(c2ccccc2)C3=O)c1	-1.1	0.3	0.8	-3.2	-1.6	5.2	nt	nt	nt	nt
CCc1ccc(N2C(=O)C[C@@](C#N)(C(=O)OC)[C@H]2c2ccccc2)cc1	1.0	-0.9	-2.1	-0.1	2.6	-0.6	nt	nt	nt	nt
CC(=O)c1cccc(-c2ccc3c(=O)[nH]c(Nc4ccccc4)cc3c2)c1	0.9	21.2*	-0.2	56.9*	-18.3	2.1	52.3*	4.0	-14.4	71.1*
Cc1ccc(-c2nnc3n2N=C(c2ccc(-c4ccccc4)cc2)CS3)cc1	-0.7	4.9	4.6	-10.7	-11.9	-2.7	nt	nt	nt	nt
COc1ccccc1-c1ccc(SCC(=O)NC2CCCC2)nn1	-3.3	4.5	-1.9	37.5*	-7.4	2.1	-10.2	nt	nt	nt
COC(=O)C1(CO)NC(c2ccc(C)cc2)C2C(=O)N(c3ccccc3)C(=O)C21 (stereo not drawn)	-2.6	-0.4	-0.2	23.9	-2.7	0.8	nt	nt	nt	nt
O=C(NC(Nc1nc2ccccc2s1)(C(F)(F)F)C(F)(F)F)c1ccccc1	-2.3	-0.3	-0.5	5.8	2.7	-2.0	nt	nt	nt	nt
Cc1ccc(S(=O)(=O)c2c(N)n(CCCO)c3nc4ccccc4nc23)cc1	-5.8	13.2	-1.4	54.4*	-9.3	2.4	-6.7	nt	nt	nt
CCn1cc(S(=O)(=O)Nc2ncccn2)cn1	-5.7	1.0	3.5	24.9*	7.0	-2.0	1.3	nt	nt	nt
Nc1ccc(N2CCOCC2)c2nonc12	18.6*	22.2*	40.0*	92.2*	-6.1	29.6*	36.2*	6.1	-21.4	7.6
COc1ccc(O)c(C(c2c(C)[nH][nH]c2=O)c2c(C)[nH][nH]c2=O)c1	9.2	22.2*	3.4	73.1*	8.0	14.2	72.8*	0.2	-0.6	12.5
Cc1ccc(-n2c(SCc3c(Cl)cccc3Cl)nnc2-c2ccco2)cc1	-4.9	1.5	1.0	-3.2	-0.9	0.4	nt	nt	nt	nt
CC1=NN(Cc2cc(C(C)(C)C)c(O)c(C(C)(C)C)c2)C(=O)C1	0.9	-1.0	3.9	25.2*	3.2	-3.9	0.3	nt	nt	nt
Cc1ccc2c(c1C)-c1c(ccc(C)c1C)C(=O)C2=O	-6.4	14.1*	-1.2	79.3*	-0.7	-2.0	67.3*	3.6	-12.5	68.8*

Assay outcomes (PubChem)
